From ChEMBL document CHEMBL1145842, “A selective human H(4)-receptor agonist: (-)-2-cyano-1-methyl-3-[(2R,5R)-5- [1H-imidazol-4(5)-yl]tetrahydrofuran-2-y] methylguanidine” (J Med Chem, 2003) come the findings set out here.

Activity calls are given as the source filed them. The rule behind the calls is not given here.

The target in experiment [1] is T1, Histamine H4 receptor (Homo sapiens, UniProt Q9H3N8). The experiment in a line: Inhibition of the forskolin-stimulated cAMP production in SK-N-MC cells expressing human Histamine H4 receptor. Type of experiment: functional, cell-based. For orientation: Changes in cAMP serve as a functional read-out for many G protein-coupled receptors.
T1 sequence (Q9H3N8 whole entry): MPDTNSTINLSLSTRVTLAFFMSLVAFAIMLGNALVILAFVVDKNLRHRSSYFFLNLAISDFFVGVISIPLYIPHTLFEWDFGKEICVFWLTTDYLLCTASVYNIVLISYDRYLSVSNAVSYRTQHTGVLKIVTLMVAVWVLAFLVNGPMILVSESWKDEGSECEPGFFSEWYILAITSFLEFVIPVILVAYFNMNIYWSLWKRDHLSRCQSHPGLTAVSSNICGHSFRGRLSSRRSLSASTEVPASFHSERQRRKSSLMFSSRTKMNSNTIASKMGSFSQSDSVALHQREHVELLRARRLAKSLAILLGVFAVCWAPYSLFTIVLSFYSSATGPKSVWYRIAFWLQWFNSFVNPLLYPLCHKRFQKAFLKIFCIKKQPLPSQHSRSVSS
Experiment [2] addresses T2, Histamine H3 receptor (Homo sapiens, UniProt Q9Y5N1). In words: Efficacy measured for human Histamine H3 receptor relative to histamine. The class given is functional.
For experiment [3], the target named is T2, Histamine H3 receptor. In words: Histamine H3 receptor competition binding using [3H]Na-methylhistamine.
Experiment [4] deals with T1, Histamine H4 receptor. In words: Histamine H4 receptor competition binding using [3H]Na-methylhistamine.
For experiment [5], the target named is T2, Histamine H3 receptor. In words: Inhibition of the forskolin-stimulated cAMP production in SK-N-MC cells expressing human Histamine H3 receptor. The class given is functional, cell-based.
For experiment [6], the target named is T1, Histamine H4 receptor. The experiment in a line: Efficacy measured for human Histamine H4 receptor relative to histamine. Type of experiment: functional.
The target of experiment [7] is T2, Histamine H3 receptor. In words: Compound was tested for H3 receptor competition binding using [3H]- Na-methylhistamine. The method in brief: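 Homogenates of SK-N-MC cells stably expressing human H3 receptor, in 50 mM Na2HPO4 pH 7.4, incubated 1 h at 37 °C with 1.0 nM [3H]Nα-methylhistamine with or without competitor. Filtration through GF/C filters pretreated with 0.3% polyethylenimine, three washes with ice-cold 25 mM Tris-HCl, 145 mM NaCl pH 7.4, then scintillation counting.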

Experiment [8] deals with T2, Histamine H3 receptor. The experiment in a line: Inhibition of the forskolin-stimulated cAMP production in SK-N-MC cells expressing human Histamine H3 receptor; Not effective. The class given is functional, cell-based.

T2 sequence (Q9Y5N1 whole entry): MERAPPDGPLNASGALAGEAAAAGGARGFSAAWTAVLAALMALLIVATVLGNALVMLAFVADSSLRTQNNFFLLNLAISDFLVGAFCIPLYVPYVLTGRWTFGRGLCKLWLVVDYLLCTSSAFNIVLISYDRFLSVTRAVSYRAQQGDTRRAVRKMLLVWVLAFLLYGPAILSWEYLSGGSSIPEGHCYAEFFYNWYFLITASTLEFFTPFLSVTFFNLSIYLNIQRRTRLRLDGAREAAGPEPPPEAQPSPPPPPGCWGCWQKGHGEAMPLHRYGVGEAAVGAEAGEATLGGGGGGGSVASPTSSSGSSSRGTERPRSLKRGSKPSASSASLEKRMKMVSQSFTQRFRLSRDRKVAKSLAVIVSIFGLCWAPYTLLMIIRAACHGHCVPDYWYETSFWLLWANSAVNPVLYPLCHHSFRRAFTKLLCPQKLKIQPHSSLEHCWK

On to `c1ccc(COC[C@H]2CC[C@H](c3c[nH]cn3)O2)cc1`, for which the results for the EC50 in experiment [1] and in experiment [5] were 741 nM and 91.2 nM, respectively. Also, the Efficacy came to 0.97 in experiment [2] and 0.46 in experiment [6]. Also, the Ki (usually the equilibrium dissociation constant of an inhibitor or competing ligand from its target) was 245 nM in experiment [3] and 1050 nM in experiment [4].

On to `NC[C@H]1C=C[C@H](c2c[nH]cn2)O1`, for which the EC50 – broadly, the concentration that produces a half-maximal response – in experiment [1] is 24000 nM; in experiment [5], 269 nM. The Efficacy in experiment [2] was 1; in experiment [6] it was 0.76. Besides, the inhibition constant Ki was 1020 nM in experiment [3] and 11700 nM in experiment [4].

`NC[C@@H]1C=C[C@@H](c2c[nH]cn2)O1`: the half-maximal effective concentration (EC50) is 85100 nM in experiment [1] and 2820 nM in experiment [5]. Also, the Efficacy in experiment [2] stood at 0.75; in experiment [6], 0.85. Also, the figures for the inhibition constant (Ki) in experiment [3] and in experiment [4] were 2510 nM and above 100000 nM, respectively.

`C/N=C(\NC#N)NC[C@@H]1CC[C@H](c2c[nH]cn2)O1` (single isomer, unassigned) had an EC50 in experiment [1] of 224 nM. For the same compound, the Efficacy in experiment [2] stood at 0.43; in experiment [6], 1.01. Besides, in experiment [4], the Ki was 224 nM.

On to `NC[C@@H]1CC[C@@H](c2c[nH]cn2)O1`, for which the values for the 50% effective concentration (EC50) in experiment [1] and in experiment [5] were 30900 nM and 105 nM, respectively. Further, the Efficacy in experiment [2] turned out to be 0.91; in experiment [6], 0.6. Also, the inhibitory constant (Ki) in experiment [3] was 219 nM; in experiment [4], 12900 nM.

For the compound `NC[C@H]1CC[C@H](c2c[nH]cn2)O1` [IMIFURAMINE], the EC50 in experiment [1] was 2000 nM; in experiment [5], 44.7 nM. For the same compound, the Efficacy in experiment [2] amounted to 1.04; in experiment [6], 0.7. Further, the Ki in experiment [3] was 229 nM; in experiment [4] it was 891 nM.

For the compound `c1ccc(COC[C@H]2CC[C@@H](c3c[nH]cn3)O2)cc1`, the EC50 in experiment [1] is 11500 nM; in experiment [5] it was 9770 nM. Besides, the Efficacy in experiment [2] worked out at 0.86; in experiment [6] it was 0.82. Further, the figures for the Ki in experiment [3] and in experiment [4] were 6920 nM and 13500 nM, respectively.

As to `C/N=C(\NC#N)NC[C@H]1CC[C@H](c2c[nH]cn2)O1`, the midpoint of the response in experiment [1], the EC50, lay at 77.6 nM. The compound also showed an Efficacy in experiment [2] of 0.79. In experiment [4], this compound showed a Ki of 126 nM.

Consider `NC[C@@H]1C=C[C@H](c2c[nH]cn2)O1` (single isomer, unassigned), for which the EC50 is 40700 nM in experiment [1] and 26900 nM in experiment [5]. The Efficacy came out at 0.93 in experiment [2] and 0.74 in experiment [6]. The figures for the Ki in experiment [3] and in experiment [4] were 11500 nM and 21900 nM, respectively.

Turning to `NC[C@H]1CC[C@@H](c2c[nH]cn2)O1` (single isomer, unassigned), the concentration for a half-maximal effect (EC50) in experiment [1] is 7590 nM; in experiment [5] it was 813 nM. In addition, the Efficacy in experiment [2] came to 0.95; in experiment [6], 1.02. Also, the Ki in experiment [3] was 1700 nM; in experiment [4], 6460 nM.

Regarding `c1ccc(COC[C@@H]2CC[C@H](c3c[nH]cn3)O2)cc1`, the results for the EC50 in experiment [1] and in experiment [5] were 135 nM and 191 nM, respectively. For the same compound, the Efficacy in experiment [2] was determined as 1.06; in experiment [6] it was 0.91. Also, the Ki in experiment [3] was 331 nM; in experiment [4], 437 nM.

`NC[C@@H]1CC[C@H](c2c[nH]cn2)O1` (single isomer, unassigned): the concentration for a half-maximal effect (EC50) in experiment [1] was 5500 nM; in experiment [5], 776 nM. Further, the figures for the Efficacy in experiment [2] and in experiment [6] were 1.06 and 0.88, respectively. Besides, the Ki in experiment [3] is 2040 nM; in experiment [4], 2510 nM.

For the compound `c1ccc(COC[C@@H]2CC[C@@H](c3c[nH]cn3)O2)cc1`, the EC50 is 12900 nM in experiment [1] and 9550 nM in experiment [5]. Further, the Efficacy came out at 0.66 in experiment [2] and 0.49 in experiment [6]. Further, the Ki in experiment [4] was 21400 nM; in experiment [7], 10500 nM.

Compound `C/N=C(\NC#N)NC[C@@H]1CC[C@@H](c2c[nH]cn2)O1` had an EC50 in experiment [1] of 21400 nM. Besides, in experiment [4], the inhibition constant (Ki) is 20400 nM. Besides, the Efficacy in experiment [6] came out at 1.06.

As to `C/N=C(\NC#N)NC[C@H]1CC[C@@H](c2c[nH]cn2)O1` (single isomer, unassigned), the Efficacy is below 0.1 in experiment [2] and 1.07 in experiment [6]. The NE result in experiment [8] is “inactive”.

On to `NC[C@H]1C=C[C@@H](c2c[nH]cn2)O1` (single isomer, unassigned), for which the figures for the EC50 in experiment [1] and in experiment [5] were 75900 nM and above 100000 nM, respectively. For the same compound, the Ki was 12000 nM in experiment [4] and 20000 nM in experiment [7]. Moreover, the Efficacy in experiment [6] amounted to 0.71.
